Columns and labels:
[1] = molecular target: Sodium-dependent dopamine transporter (Homo sapiens, UniProt Q01959); experiment: Displacement of [3H]WIN-35428 from DAT
How it was run: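 Competitive radioligand binding at the dopamine transporter, with 0.5 nM [3H]WIN35,428 as the final radioligand concentration. Compounds were tested as HCl salts. Values are means ± standard error of three or four experiments, each run in duplicate.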

[2] = molecular target: Sodium-dependent noradrenaline transporter (Homo sapiens, UniProt P23975); experiment: Displacement of [3H]nisoxetine from NET
Sequence of Sodium-dependent noradrenaline transporter (P23975 whole entry): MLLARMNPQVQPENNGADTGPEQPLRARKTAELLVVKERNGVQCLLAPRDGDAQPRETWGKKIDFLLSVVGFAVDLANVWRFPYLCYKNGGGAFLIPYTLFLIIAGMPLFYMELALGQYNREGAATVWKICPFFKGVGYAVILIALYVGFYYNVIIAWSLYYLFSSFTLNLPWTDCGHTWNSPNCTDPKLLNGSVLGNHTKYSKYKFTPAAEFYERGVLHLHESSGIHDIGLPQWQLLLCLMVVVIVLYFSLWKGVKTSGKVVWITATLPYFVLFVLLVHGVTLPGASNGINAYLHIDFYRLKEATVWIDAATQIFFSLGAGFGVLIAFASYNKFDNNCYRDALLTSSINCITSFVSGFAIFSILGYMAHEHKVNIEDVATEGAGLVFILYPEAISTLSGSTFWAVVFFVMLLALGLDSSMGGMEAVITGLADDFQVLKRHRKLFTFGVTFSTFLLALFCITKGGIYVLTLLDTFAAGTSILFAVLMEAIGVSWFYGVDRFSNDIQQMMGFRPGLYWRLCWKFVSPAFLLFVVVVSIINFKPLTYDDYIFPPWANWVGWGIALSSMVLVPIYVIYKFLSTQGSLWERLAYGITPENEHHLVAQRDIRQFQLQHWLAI

[3] = molecular target: Sodium-dependent serotonin transporter (Homo sapiens, UniProt P31645); experiment: Displacement of [3H]paroxetine from 5HTT
Sequence of Sodium-dependent serotonin transporter (P31645 whole entry): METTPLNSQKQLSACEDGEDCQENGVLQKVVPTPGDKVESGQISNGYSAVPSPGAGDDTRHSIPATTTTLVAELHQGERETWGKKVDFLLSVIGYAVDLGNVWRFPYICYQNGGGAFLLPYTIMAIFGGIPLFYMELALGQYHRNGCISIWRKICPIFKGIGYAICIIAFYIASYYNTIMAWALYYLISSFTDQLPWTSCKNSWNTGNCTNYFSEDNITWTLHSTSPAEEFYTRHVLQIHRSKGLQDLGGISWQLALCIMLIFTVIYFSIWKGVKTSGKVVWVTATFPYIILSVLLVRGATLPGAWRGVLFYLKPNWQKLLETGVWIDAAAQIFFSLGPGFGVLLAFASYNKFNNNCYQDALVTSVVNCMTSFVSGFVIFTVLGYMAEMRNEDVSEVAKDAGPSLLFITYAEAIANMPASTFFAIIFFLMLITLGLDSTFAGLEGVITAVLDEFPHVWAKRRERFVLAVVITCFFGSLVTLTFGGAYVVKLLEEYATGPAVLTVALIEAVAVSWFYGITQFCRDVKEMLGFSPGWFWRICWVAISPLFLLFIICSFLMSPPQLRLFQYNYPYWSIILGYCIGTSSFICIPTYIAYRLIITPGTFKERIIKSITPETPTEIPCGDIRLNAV
How it was run: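 Competitive radioligand binding at the serotonin transporter, with 0.2 nM [3H]paroxetine as the final radioligand concentration. Compounds were tested as HCl salts. Values are means ± standard error of three or four experiments, each run in duplicate.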

Sequence of Sodium-dependent dopamine transporter (Q01959 whole entry): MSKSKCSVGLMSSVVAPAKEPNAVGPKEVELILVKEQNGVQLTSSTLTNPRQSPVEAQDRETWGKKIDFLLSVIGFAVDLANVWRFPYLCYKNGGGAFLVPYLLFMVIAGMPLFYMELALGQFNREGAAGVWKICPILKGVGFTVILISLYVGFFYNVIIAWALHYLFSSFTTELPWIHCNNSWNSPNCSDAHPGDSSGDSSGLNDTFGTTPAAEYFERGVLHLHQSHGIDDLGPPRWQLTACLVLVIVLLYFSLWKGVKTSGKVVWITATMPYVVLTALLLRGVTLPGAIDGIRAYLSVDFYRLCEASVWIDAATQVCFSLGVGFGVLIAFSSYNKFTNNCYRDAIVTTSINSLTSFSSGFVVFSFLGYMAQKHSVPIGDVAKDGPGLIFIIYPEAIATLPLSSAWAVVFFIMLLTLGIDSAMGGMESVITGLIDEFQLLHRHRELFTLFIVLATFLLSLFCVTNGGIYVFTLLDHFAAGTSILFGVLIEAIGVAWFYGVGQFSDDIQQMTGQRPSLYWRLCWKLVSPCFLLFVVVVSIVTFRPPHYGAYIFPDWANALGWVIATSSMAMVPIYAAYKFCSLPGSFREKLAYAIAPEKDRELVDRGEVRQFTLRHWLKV

Compound | IC50 [1] | Ki [2] | Ki [3]
Cc1noc([C@@H]2C3CCC(C[C@@H]2c2ccc(Cl)cc2)N3C)c1-c1ccc(Cl)cc1 (some centres not stated) | 68.7 nM | 788 nM | 387 nM
COc1ccc(-c2cc([C@@H]3C4CCC(C[C@@H]3c3ccc(Cl)cc3)N4C)on2)cc1 (some centres not stated) | 1.57 nM | 454 nM | 535 nM
Cc1ccc(-c2c(C)noc2[C@@H]2C3CCC(C[C@@H]2c2ccc(C)cc2)N3C)cc1 (some centres not stated) | 173 nM | > 2000 nM | 1000 nM
CN1C2CCC1[C@@H](c1cc(-c3ccc(F)cc3)no1)[C@@H](c1ccc(Cl)cc1)C2 (some centres not stated) | 1.86 nM | 553 nM | 660 nM
Cc1ccc([C@H]2CC3CCC([C@H]2c2cc(Cc4ccc(Cl)cc4)no2)N3C)cc1 (some centres not stated) | 22.2 nM | 840 nM | 85 nM
Cc1ccc(-c2cc([C@@H]3C4CCC(C[C@@H]3c3ccc(C)cc3)N4C)on2)cc1 (some centres not stated) | 13 nM | > 2000 nM | > 2000 nM
COc1ccc(-c2cc([C@@H]3C4CCC(C[C@@H]3c3ccc(C)cc3)N4C)on2)cc1 (some centres not stated) | 3.93 nM | 455 nM | 366 nM
COc1ccc(Cc2cc([C@@H]3C4CCC(C[C@@H]3c3ccc(C)cc3)N4C)on2)cc1 (some centres not stated) | 9.6 nM | 357 nM | 41.1 nM
Cc1ccc([C@H]2CC3CCC([C@H]2c2cc(Cc4ccc(F)cc4)no2)N3C)cc1 (some centres not stated) | 5.9 nM | 454 nM | 113 nM
Cc1ccc([C@H]2CC3CCC([C@H]2c2onc(C)c2-c2ccc(F)cc2)N3C)cc1 (some centres not stated) | 76 nM | 349 nM | > 2000 nM
Cc1ccc(-c2cc([C@@H]3C4CCC(C[C@@H]3c3ccc(Cl)cc3)N4C)on2)cc1 (some centres not stated) | 4.09 nM | 1030 nM | 522 nM
Cc1ccc([C@H]2CC3CCC([C@H]2c2cc(-c4ccc(F)cc4)no2)N3C)cc1 (some centres not stated) | 6.45 nM | 552 nM | > 2000 nM
Cc1ccc([C@H]2CC3CCC([C@H]2c2onc(C)c2-c2ccc(Cl)cc2)N3C)cc1 (some centres not stated) | 65.7 nM | 519 nM | 864 nM
CN1C2CCC1[C@@H](c1cc(-c3ccc(Cl)cc3)no1)[C@@H](c1ccc(Cl)cc1)C2 (some centres not stated) | 6.42 nM | > 2000 nM | > 2000 nM
Cc1ccc(-c2c(C)noc2[C@@H]2C3CCC(C[C@@H]2c2ccc(Cl)cc2)N3C)cc1 (some centres not stated) | 135 nM | > 2000 nM | 297 nM
Cc1ccc(Cc2cc([C@@H]3C4CCC(C[C@@H]3c3ccc(C)cc3)N4C)on2)cc1 (some centres not stated) | 6.9 nM | 770 nM | 89.7 nM
Cc1ccc([C@H]2CC3CCC([C@H]2c2cc(-c4ccc(Cl)cc4)no2)N3C)cc1 (some centres not stated) | 8.74 nM | > 2000 nM | > 2000 nM
CN1C2CCC1[C@@H](c1cc(Cc3ccc(Cl)cc3)no1)[C@@H](c1ccc(Cl)cc1)C2 (some centres not stated) | 17.5 nM | 677 nM | 79 nM
Cc1ccc(Cc2cc([C@@H]3C4CCC(C[C@@H]3c3ccc(Cl)cc3)N4C)on2)cc1 (some centres not stated) | 22.1 nM | 1100 nM | 42.9 nM
COc1ccc(Cc2cc([C@@H]3C4CCC(C[C@@H]3c3ccc(Cl)cc3)N4C)on2)cc1 (some centres not stated) | 6.1 nM | 347 nM | 14.4 nM
CN1C2CCC1[C@@H](c1cc(Cc3ccc(F)cc3)no1)[C@@H](c1ccc(Cl)cc1)C2 (some centres not stated) | 8.6 nM | 435 nM | 72 nM
COc1ccc(-c2c(C)noc2[C@@H]2C3CCC(C[C@@H]2c2ccc(C)cc2)N3C)cc1 (some centres not stated) | 119 nM | 1300 nM | > 2000 nM
Cc1noc([C@@H]2C3CCC(C[C@@H]2c2ccc(Cl)cc2)N3C)c1-c1ccc(F)cc1 (some centres not stated) | 111 nM | 466 nM | 908 nM
COc1ccc(-c2c(C)noc2[C@@H]2C3CCC(C[C@@H]2c2ccc(Cl)cc2)N3C)cc1 (some centres not stated) | 81.6 nM | > 2000 nM | 1800 nM
